# Assay results: ChEMBL document CHEMBL1641602, “Quinolones as HCV NS5B polymerase inhibitors” (Bioorg Med Chem Lett, 2011); call rule not given here
# What was measured:
# Hepatitis C virus [1] = assay: Antiviral activity against HCV 1b infected in human HuH7 cells assessed as total viral RNA level after 48 hrs by RT-qPCR analysis; type: functional, organism-based, Hepacivirus hominis, genotype 1b, Huh-7
# Outline: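 Huh7/Clone A genotype 1b replicon cells, seeded at 40,000 per well in growth medium without G418, incubated overnight at 37 °C, 5% CO2. Compounds serially diluted in DMSO (final 0.5%), seven concentrations in triplicate, 48 h at 37 °C. Total RNA extracted and replicon RNA quantified by TaqMan RT-qPCR, normalized to untreated cells (100%).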
# [2] = Cytotoxicity against human HuH7 cells; type: cell-based, Huh-7
# [3] = Inhibition of Hepatitis C virus 1b BK NS5B Cdelta21 polymerase by scintillation proximity assay; set-up: species or system Hepatitis C virus (isolate BK)
# [4] = tested on: RNA-directed RNA polymerase (Hepacivirus hominis), O39930 [M423F]; assay: Inhibition of HCV 1b BK NS5B polymerase NNI-2 allosteric site M423F mutant by scintillation proximity assay relative to wild-type; settings: Hepatitis C virus (isolate BK)
# Chain of RNA-directed RNA polymerase (Hepacivirus hominis), O39930 [M423F] (O39930 entry or part of it M423F): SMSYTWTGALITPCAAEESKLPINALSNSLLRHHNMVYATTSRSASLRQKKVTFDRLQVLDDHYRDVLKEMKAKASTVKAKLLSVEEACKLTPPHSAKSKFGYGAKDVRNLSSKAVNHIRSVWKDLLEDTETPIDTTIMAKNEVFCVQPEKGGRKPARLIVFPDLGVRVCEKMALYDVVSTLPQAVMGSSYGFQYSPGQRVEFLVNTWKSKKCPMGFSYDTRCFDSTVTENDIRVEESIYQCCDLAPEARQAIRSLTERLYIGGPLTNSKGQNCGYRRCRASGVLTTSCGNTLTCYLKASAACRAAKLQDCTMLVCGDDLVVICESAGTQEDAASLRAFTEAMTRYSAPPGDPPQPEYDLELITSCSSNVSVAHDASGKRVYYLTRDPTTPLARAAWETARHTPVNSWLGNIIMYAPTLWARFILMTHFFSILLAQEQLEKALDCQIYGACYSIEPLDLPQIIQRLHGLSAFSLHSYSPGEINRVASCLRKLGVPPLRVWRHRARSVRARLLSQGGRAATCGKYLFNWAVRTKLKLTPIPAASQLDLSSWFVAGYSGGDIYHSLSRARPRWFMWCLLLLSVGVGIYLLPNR
# Outline: (§1)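 SPA polymerase assay at 22 °C: 50 nM genotype 1b BK NS5B (C-terminal 21-residue deletion), mutant and wild-type, preincubated with inhibitor in pH 7.5 Tris buffer with MgCl2, DTT, KCl, BSA and 5% DMSO. Started with [3H]UTP, 1 µM UTP, biotinylated oligo(rU12) and poly(rA); stopped at 120 min with streptavidin SPA beads, then CsCl, then counted. Fold-change in inhibition over wild-type.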
# [5] = tested on: RNA-directed RNA polymerase (Hepacivirus hominis), O39930 [P495L]; assay: Inhibition of HCV 1b BK NS5B polymerase NNI-1 allosteric site P495L mutant by scintillation proximity assay relative to wild-type; settings: Hepatitis C virus (isolate BK); outline: as §1
# Chain of RNA-directed RNA polymerase (Hepacivirus hominis), O39930 [P495L] (O39930 entry or part of it P495L): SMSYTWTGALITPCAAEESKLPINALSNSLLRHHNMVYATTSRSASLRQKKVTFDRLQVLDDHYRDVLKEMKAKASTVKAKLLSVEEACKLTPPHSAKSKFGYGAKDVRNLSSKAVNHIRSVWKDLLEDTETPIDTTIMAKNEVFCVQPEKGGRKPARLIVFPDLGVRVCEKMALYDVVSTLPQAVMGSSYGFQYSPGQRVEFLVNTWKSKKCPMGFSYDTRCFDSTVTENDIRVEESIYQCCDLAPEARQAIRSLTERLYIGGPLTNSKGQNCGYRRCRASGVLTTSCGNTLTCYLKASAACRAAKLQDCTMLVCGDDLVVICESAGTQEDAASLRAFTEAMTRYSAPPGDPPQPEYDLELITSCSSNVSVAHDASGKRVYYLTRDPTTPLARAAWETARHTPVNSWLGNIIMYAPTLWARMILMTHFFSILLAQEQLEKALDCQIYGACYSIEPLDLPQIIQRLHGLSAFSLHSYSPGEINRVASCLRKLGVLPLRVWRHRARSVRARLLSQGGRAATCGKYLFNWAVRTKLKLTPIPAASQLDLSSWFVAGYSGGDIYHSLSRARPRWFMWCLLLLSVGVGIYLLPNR
# Hepatitis C virus [6] = assay: Antiviral activity against HCV 1a infected in human HuH7 cells assessed as total viral RNA level after 48 hrs by RT-qPCR analysis; type: functional, organism-based, Hepacivirus hominis; settings: subtype 1a, Huh-7, 48 h
# [7] = Hepatitis C virus, genotype 1b, Huh-7, 48 h, read-out: EC50
SMILES,EC50 (Hepatitis C virus [1]; huh-7),IC50 [3] [µM],EC50 (Hepatitis C virus [1]; [7]) [µM],EC50 (Hepatitis C virus [6]) [µM],GI50 ([2]; huh-7),"GI50 ([2]; HuH7 cells, read-out: GI50) [µM]",fold change (FC) [4],fold change (FC) [5]
COc1cc2c(=O)c(C(=O)c3ccc(C)cc3)cn(CC3CCCCC3)c2cc1OC,,9,38,,,22,,
COc1cc2c(=O)c(S(=O)(=O)CCc3ccc(Cl)cc3)cn(Cc3ccccc3)c2cc1OC,Not Active,> 150,,,Not Active,,,
COc1cc2c(=O)c(C(=O)c3ccc(C)cc3)cn(Cc3ccc(C(C)C)cc3)c2cc1OC,,1.15,11.7,,,15.5,> 200,1
COc1cc2c(=O)c(C(=O)c3ccc(C)cc3)cn(Cc3ccccc3)c2cc1OC,Not Active,170,,,Not Active,,,
O=C(NCc1ccc(Cl)cc1)c1cn(Cc2ccc(Cl)cc2)c2cc(N3CCOCC3)c(F)cc2c1=O,Not Active,16,,,Not Active,,,
CCOC(=O)c1cn(Cc2ccc(Cl)cc2)c2cc(OC)c(OC)cc2c1=O,,16,> 15,,,> 15,,
CN(Cc1ccc(Cl)cc1)C(=O)c1cn(Cc2ccc(Cl)cc2)c2cc(N3CCOCC3)c(F)cc2c1=O,Not Active,330,,,Not Active,,,
CN1CCN(c2cc3c(cc2F)c(=O)c(NC(=O)NCc2ccccc2)cn3Cc2ccccc2)CC1,Not Active,26,,,Not Active,,,
COc1cc2c(=O)c(COCc3ccc(Cl)cc3)cn(Cc3ccccc3)c2cc1OC,Not Active,100,,,Not Active,,,
COc1cc2c(=O)c(C(=O)c3ccc(C)cc3)cn(CC3CC3)c2cc1OC,Not Active,120,,,Not Active,,,
COc1cc2c(=O)c(C(=O)c3ccc(C)cc3)cn(Cc3ccc(N)cc3)c2cc1OC,Not Active,140,,,Not Active,,,
CN1CCN(c2cc3c(cc2F)c(=O)c(NC(=O)Cc2ccccc2)cn3Cc2ccc(Cl)cc2)CC1,Not Active,4.6,,,Not Active,,,
COc1cc2c(=O)c(C(=O)c3ccc(C)cc3)cn(CCc3ccccc3)c2cc1OC,Not Active,110,,,Not Active,,,
CN1CCN(c2cc3c(cc2F)c(=O)c(NC(=O)NCc2ccc(Cl)cc2)cn3Cc2ccc(Cl)cc2)CC1,Not Active,> 150,,,Not Active,,,

# Continued, in another order:
EC50 (Hepatitis C virus [1]; huh-7),IC50 [3] [µM],EC50 (Hepatitis C virus [1]; [7]) [µM],EC50 (Hepatitis C virus [6]) [µM],SMILES,GI50 ([2]; huh-7),"GI50 ([2]; HuH7 cells, read-out: GI50) [µM]",fold change (FC) [4],fold change (FC) [5]
Not Active,2,,,CN1CCN(c2cc3c(cc2F)c(=O)c(NC(=O)Cc2ccc(Cl)cc2)cn3Cc2ccccc2)CC1,Not Active,,,
Not Active,2.2,,,COc1cc2c(=O)c(C(=O)c3ccc(C)cc3)cn(CCCc3ccccc3)c2cc1OC,Not Active,,,
,0.06,1.2,,COc1cc2c(=O)c(C(=O)OCc3cccc(C)c3)cn(Cc3ccc(C(F)(F)F)cc3F)c2cc1OC,,7.3,,
,0.01,0.12,0.41,O=C(OCc1ccc(Cl)cc1)c1cn(Cc2ccc(Cl)cc2)c2cc(N3CCNCC3)c(F)cc2c1=O,,1.1,,
Not Active,1.1,,,COc1cc2c(=O)c(C(=O)c3ccc(C)cc3)cn(Cc3ccc(Cl)c(Cl)c3)c2cc1OC,Not Active,,,
,0.41,> 12,,COc1cc2c(=O)c(C(=O)c3ccc(C)cc3)cn(Cc3ccc(C(F)(F)F)cc3F)c2cc1OC,,> 25,,
,0.02,1.2,,COc1cc2c(=O)c(C(=O)OCc3ccc(Cl)cc3)cn(Cc3ccc(Cl)cc3)c2cc1OC,,28.3,,
,1.1,11.7,,COc1cc2c(=O)c(C(=O)c3ccc(C)cc3)cn(Cc3ccc(Cl)cc3)c2cc1OC,,15.5,,
,0.85,> 50,,COc1cc2c(=O)c(C(=O)c3ccc(C)cc3)cn(Cc3ccc(S(N)(=O)=O)cc3)c2cc1OC,,> 25,,
,0.008,0.23,,COc1cc2c(=O)c(C(=O)OCc3ccc(C)cc3)cn(Cc3ccc(C(F)(F)F)cc3F)c2cc1OC,,20,,
,0.02,1.7,,O=C(OCc1ccc(Cl)cc1)c1cn(Cc2ccc(Cl)cc2)c2cc(N3CCOCC3)c(F)cc2c1=O,,> 12,,
,0.5,25.3,,COc1cc2c(=O)c(C(=O)c3ccc(C)cc3)cn(Cc3ccc(S(C)(=O)=O)cc3)c2cc1OC,,> 50,,
,0.68,9.5,,COc1cc2c(=O)c(C(=O)c3ccc(C)cc3)cn(Cc3ccc(C(C)(C)C)cc3)c2cc1OC,,> 25,,
,0.015,0.71,,COc1cc2c(=O)c(C(=O)OCc3ccccc3C)cn(Cc3ccc(C(F)(F)F)cc3F)c2cc1OC,,31,,
